Reference: ChEMBL document CHEMBL4673180, “Synthesis of quinone imine and sulphur-containing compounds with antitumor and trypanocidal activities: redox and biological implications” (RSC Med Chem, 2020)

Key:
[1] = tested on: Trypanosoma cruzi; assay: Antitrypanosomal activity against Trypanosoma cruzi Y strain bloodstream trypomastigotes assessed as lysis of parasite in presence of 5 % mouse blood incubated for 24 hrs by Neubauer chamber method; assay type: functional, organism-based
In short: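 Y strain bloodstream trypomastigotes came from infected albino mice at peak parasitaemia, purified by differential centrifugation, in RPMI at 10^7 cells/mL with 10% mouse blood. They were mixed 1:1 with compound at twice the final concentration (5% blood final), 24 h at 4 °C, with DMSO ≤0.4% final. Neubauer chamber counting; IC50 is 50% lysis; at least three independent experiments.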

[2] = Cytotoxicity against albino Swiss mouse peritoneal macrophages assessed as reduction in cell viability incubated for 24 hrs by Presto blue assay; assay type: tissue-based, Macrophage; conditions: read-out: LC50
In short: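 Primary peritoneal macrophages from Albino Swiss mice were seeded at 2.5 × 10^4 cells per well in RPMI-1640 (pH 7.2, 10% FBS, 2 mM glutamine) and grown 24 h at 37 °C. They were then treated 24 h at 37 °C with compound from DMSO stock (final DMSO ≤0.4%).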

[3] = Selectivity index, ratio of LC50 for cytotoxicity against albino Swiss mouse peritoneal macrophages to IC50 for Antitrypanosomal activity against Trypanosoma cruzi Y strain bloodstream trypomastigotes assessed as lysis of parasite in presence of 5 % mouse blood; assay type: toxicity
In short: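 Y-strain bloodstream trypomastigotes came from infected albino mice at peak parasitaemia and were purified by differential centrifugation. They were resuspended at 10^7/mL in RPMI with 10% mouse blood and mixed 1:1 with compound at twice the final concentration (DMSO ≤0.4%). Incubation was 24 h at 4 °C (5% blood per footnote).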

[4] = tested on: HCT-116; assay: Cytotoxicity against human HCT-116 cells assessed as reduction in cell viability after 72 hrs by MTT assay; assay type: functional, cell-based; conditions: HCT-116, 72 h
In short: (§1)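 Cells were grown in medium with 10% FBS, 2 mM L-glutamine, penicillin and streptomycin at 37 °C, 5% CO2. Seeding per well was 0.1 × 10^6 for leukaemia, PC3, L929 and NCI-H460, and 0.7 × 10^5 for HCT-116. Compounds in DMSO (0.1% final) were applied for 72 h. MTT (0.5 mg/mL) was added for 3 h, formazan dissolved in DMSO, and absorbance read at 550 nm. IC50 by nonlinear regression; three independent experiments in triplicate.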

[5] = tested on: NCI-H460; assay: Cytotoxicity against human NCI-H460 cells assessed as reduction in cell viability after 72 hrs by MTT assay; assay type: functional, cell-based; conditions: NCI-H460, 72 h
In short: (§2)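 Cells were grown in medium with 10% FBS, 2 mM L-glutamine, penicillin and streptomycin at 37 °C, 5% CO2. Compounds in DMSO (0.1% final) were applied for 72 h. MTT (0.5 mg/mL) was added for 3 h, formazan dissolved in DMSO, and absorbance read at 550 nm. IC50 by nonlinear regression; three independent experiments in triplicate.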

[6] = tested on: PC-3; assay: Cytotoxicity against human PC-3 cells assessed as reduction in cell viability after 72 hrs by MTT assay; assay type: functional, cell-based; conditions: PC-3, 72 h; in short: as §1
[7] = tested on: HL-60; assay: Cytotoxicity against human HL-60 cells assessed as reduction in cell viability after 72 hrs by MTT assay; assay type: functional, cell-based; conditions: HL-60, 72 h; in short: as §2
[8] = tested on: K562; assay: Cytotoxicity against human K562 cells assessed as reduction in cell viability after 72 hrs by MTT assay; assay type: functional, cell-based; conditions: K562, 72 h; in short: as §1
[9] = Cytotoxicity against human Lucena1 cells assessed as reduction in cell viability after 72 hrs by MTT assay; assay type: functional, cell-based; conditions: Lucena 1, 72 h; in short: as §1
[10] = tested on: L929; assay: Cytotoxicity against mouse L929 cells assessed as reduction in cell viability after 72 hrs by MTT assay; assay type: cell-based; conditions: L929, 72 h; in short: as §1
[11] = Selectivity index, ratio of IC50 for mouse L929 cells to IC50 for human HCT116 cells after 72 hrs by MTT assay; assay type: toxicity; conditions: L929 cells versus HCT116 cells, read-out: Ratio IC50
In short: (§3)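 Both cell types were kept in medium with 10% FBS, 2 mM L-glutamine and penicillin/streptomycin at 37 °C, 5% CO2. Seeding was 0.7 × 10^5 cells per well for HCT-116, 0.1 × 10^6 for the other lines. Cells got compound in DMSO (0.1% final) for 72 h, then 0.5 mg/mL MTT for 3 h, with formazan read at 550 nm. IC50 came from nonlinear regression over three independent experiments in triplicate. SI is the L929 IC50 divided by the cancer-line IC50.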

[12] = Selectivity index, ratio of IC50 for mouse L929 cells to IC50 for human NCI-H460 cells after 72 hrs by MTT assay; assay type: toxicity; conditions: L929 cells versus NCI-H460 cells, read-out: Ratio IC50; in short: as §3
[13] = Selectivity index, ratio of IC50 for mouse L929 cells to IC50 for human PC3 cells after 72 hrs by MTT assay; assay type: toxicity; conditions: L929 cells versus PC3 cells, read-out: Ratio IC50; in short: as §3
[14] = Selectivity index, ratio of IC50 for mouse L929 cells to IC50 for human HL-60cells after 72 hrs by MTT assay; assay type: toxicity; conditions: L929 cells versus HL-60 cells, read-out: Ratio IC50; in short: as §3
[15] = Selectivity index, ratio of IC50 for mouse L929 cells to IC50 for human K-562 cells after 72 hrs by MTT assay; assay type: toxicity; conditions: L929 cells versus K-562 cells, read-out: Ratio IC50; in short: as §3
[16] = Selectivity index, ratio of IC50 for mouse L929 cells to IC50 for human Lucena1 cells after 72 hrs by MTT assay
In short: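 Selectivity index is the ratio of IC50 in murine L929 fibroblasts to IC50 in Lucena 1 cells, each measured by 72 h MTT assay (absorbance 550 nm). IC50 values came from nonlinear regression of three independent experiments in triplicate.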

[17] = tested on: Trypanosoma cruzi; assay: Antitrypanosomal activity against Trypanosoma cruzi Y strain bloodstream trypomastigotes assessed as lysis of parasite in absence of mouse blood incubated for 24 hrs by Neubauer chamber method; assay type: functional, organism-based
In short: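 T. cruzi Y strain bloodstream trypomastigotes came from infected albino mice at peak parasitaemia and were purified by differential centrifugation. They were exposed to compounds for 24 h at 37 °C without blood. Parasites were counted in a Neubauer chamber, and IC50 is the concentration lysing 50% of parasites. Values are mean ± SD of at least three independent experiments.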

[18] = Selectivity index, ratio of LC50 for cytotoxicity against albino Swiss mouse peritoneal macrophages to IC50 for Antitrypanosomal activity against Trypanosoma cruzi Y strain bloodstream trypomastigotes assessed as lysis of parasite in absence of mouse blood; assay type: toxicity
In short: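 Y-strain bloodstream trypomastigotes came from infected albino mice at peak parasitaemia and were purified by differential centrifugation into RPMI. They were exposed 24 h at 37 °C without blood to compound (DMSO ≤0.4%).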

Cc1ccc(S(=O)(=O)n2cc(COC3=C/C(=N\c4ccc(F)cc4)c4ccccc4C3=O)nn2)cc1
IC50 [1]: > 500 µM | CC50 at 24 h [2]: 26.9 µM | selectivity ratio [3]: > 18.6 | IC50 [4]: 5.75 µM | IC50 [5]: 7.36 µM | IC50 [6]: 2.03 µM | IC50 [7]: 7.52 µM | IC50 [8]: 7.7 µM | IC50 [9]: 6.58 µM | IC50 [10]: > 20 µM | selectivity ratio at 72 h [11]: 3.5 | selectivity ratio at 72 h [12]: 2.7 | selectivity ratio at 72 h [13]: 9.8 | selectivity ratio at 72 h [14]: 2.6 | selectivity ratio at 72 h [15]: 2.6 | Ratio IC50 [16]: 3

COc1ccc(SC2=CC(=O)C(=O)c3ccccc32)cc1
IC50 [1]: 112 µM | CC50 at 24 h [2]: 41.5 µM | selectivity ratio [3]: 0.37 | IC50 [17]: 3.9 µM | selectivity ratio [18]: 10.6 | IC50 [4]: > 20 µM | IC50 [5]: > 20 µM | IC50 [6]: > 20 µM | IC50 [7]: 9.38 µM | IC50 [8]: 13.3 µM | IC50 [9]: > 20 µM | IC50 [10]: > 20 µM | selectivity ratio at 72 h [11]: 1 | selectivity ratio at 72 h [12]: 1 | selectivity ratio at 72 h [13]: 1 | selectivity ratio at 72 h [14]: 3.6 | selectivity ratio at 72 h [15]: 2.5 | Ratio IC50 [16]: 1

Cc1ccc(/N=C2\C=C(OCc3cn(S(=O)(=O)c4ccc(C)cc4)nn3)C(=O)c3ccccc32)cc1
IC50 [1]: > 500 µM | CC50 at 24 h [2]: 88.5 µM | selectivity ratio [3]: > 5.65 | IC50 [4]: 3.61 µM | IC50 [5]: 8.02 µM | IC50 [6]: 2.65 µM | IC50 [7]: 5.42 µM | IC50 [8]: 6.22 µM | IC50 [9]: 1.44 µM | IC50 [10]: 17.7 µM | selectivity ratio at 72 h [11]: 4.9 | selectivity ratio at 72 h [12]: 2.2 | selectivity ratio at 72 h [13]: 6.7 | selectivity ratio at 72 h [14]: 3.3 | selectivity ratio at 72 h [15]: 2.9 | Ratio IC50 [16]: 12.3

COc1ccc(/N=C2\C=C(OCc3cn(S(=O)(=O)c4ccc(C)cc4)nn3)C(=O)c3ccccc32)cc1
IC50 [1]: > 500 µM | CC50 at 24 h [2]: 44.3 µM | selectivity ratio [3]: > 11.3 | IC50 [4]: 7.43 µM | IC50 [5]: 8.39 µM | IC50 [6]: > 20 µM | IC50 [7]: 6.96 µM | IC50 [8]: > 20 µM | IC50 [9]: 4.58 µM | IC50 [10]: > 20 µM | selectivity ratio at 72 h [11]: 2.9 | selectivity ratio at 72 h [12]: 2.6 | selectivity ratio at 72 h [13]: 1 | selectivity ratio at 72 h [14]: 3.3 | selectivity ratio at 72 h [15]: 1 | Ratio IC50 [16]: 5.4

CC(=O)c1ccc(/N=C2\C=C(OCc3cn(S(=O)(=O)c4ccc(C)cc4)nn3)C(=O)c3ccccc32)cc1
IC50 [1]: > 500 µM | CC50 at 24 h [2]: 40.6 µM | selectivity ratio [3]: > 12.3 | IC50 [4]: 6.27 µM | IC50 [5]: 15.8 µM | IC50 [6]: 3.91 µM | IC50 [7]: 5.3 µM | IC50 [8]: 5.52 µM | IC50 [9]: 6.46 µM | IC50 [10]: 10.8 µM | selectivity ratio at 72 h [11]: 1.7 | selectivity ratio at 72 h [12]: 0.7 | selectivity ratio at 72 h [13]: 2.7 | selectivity ratio at 72 h [14]: 2 | selectivity ratio at 72 h [15]: 1.9 | Ratio IC50 [16]: 1.7

Cc1cccc(SC2=CC(=O)C(=O)c3ccccc32)c1
IC50 [1]: 65.6 µM | CC50 at 24 h [2]: 67.3 µM | selectivity ratio [3]: 1.03 | IC50 [17]: 4.6 µM | selectivity ratio [18]: 14.6 | IC50 [4]: 19.6 µM | IC50 [5]: > 20 µM | IC50 [6]: > 20 µM | IC50 [7]: 5.42 µM | IC50 [8]: 16.2 µM | IC50 [9]: 12.7 µM | IC50 [10]: > 20 µM | selectivity ratio at 72 h [11]: 1.8 | selectivity ratio at 72 h [12]: 1 | selectivity ratio at 72 h [13]: 1 | selectivity ratio at 72 h [14]: 6.6 | selectivity ratio at 72 h [15]: 2.2 | Ratio IC50 [16]: 2.8

Cc1ccc(SC2=CC(=O)C(=O)c3ccccc32)cc1
IC50 [1]: 88.7 µM | CC50 at 24 h [2]: 81.4 µM | selectivity ratio [3]: 0.92 | IC50 [17]: 3.4 µM | selectivity ratio [18]: 23.9 | IC50 [4]: > 20 µM | IC50 [5]: > 20 µM | IC50 [6]: > 20 µM | IC50 [7]: 4.14 µM | IC50 [8]: 14.9 µM | IC50 [9]: 12.8 µM | IC50 [10]: > 20 µM | selectivity ratio at 72 h [11]: 1.3 | selectivity ratio at 72 h [12]: 0.8 | selectivity ratio at 72 h [13]: 0.8 | selectivity ratio at 72 h [14]: 6.6 | selectivity ratio at 72 h [15]: 1.8 | Ratio IC50 [16]: 2.1

O=C(Cn1ccnc1[N+](=O)[O-])NCc1ccccc1 [BENZNIDAZOLE]
CC50 at 24 h [2]: > 4000 µM | selectivity ratio [3]: > 38.6 | IC50 [17]: 9.7 µM | selectivity ratio [18]: > 413
